Laboratory results as given in PMC3361572 (Chemistry & biology, 2012).
Entries after “also recorded” stand apart in the source; their conditions may differ.

Legend:
[1] = biological target: T1, MAGL (Rattus norvegicus, UniProt Q8R431); test: competitive ABPP, rat brain membrane proteome; assay type: biochemical
T1 sequence (Q8R431 1-303): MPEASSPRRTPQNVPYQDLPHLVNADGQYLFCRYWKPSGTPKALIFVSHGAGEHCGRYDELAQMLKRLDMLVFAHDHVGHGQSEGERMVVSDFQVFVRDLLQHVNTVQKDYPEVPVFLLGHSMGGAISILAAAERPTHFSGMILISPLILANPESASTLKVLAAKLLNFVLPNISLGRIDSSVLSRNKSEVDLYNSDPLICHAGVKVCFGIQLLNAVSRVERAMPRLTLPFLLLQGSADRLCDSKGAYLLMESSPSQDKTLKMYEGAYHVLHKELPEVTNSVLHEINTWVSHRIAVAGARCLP
How it was run: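 Brain (mouse or rat) or mouse lung proteomes were preincubated with the test compound, then treated with the serine hydrolase probe FP-Rh. Samples were separated by SDS-PAGE and read by in-gel fluorescence scanning. Inhibition was taken as reduced FP-Rh labelling of MAGL, ABHD6, FAAH or CES bands, and IC50 values were calculated from quantified gel bands. Three independent experiments.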

[2] = biological target: T2, FAAH (Mus musculus, UniProt O08914); test: competitive ABPP of brain from inhibitor-treated mice; assay type: in vivo
T2 sequence (O08914 1-579): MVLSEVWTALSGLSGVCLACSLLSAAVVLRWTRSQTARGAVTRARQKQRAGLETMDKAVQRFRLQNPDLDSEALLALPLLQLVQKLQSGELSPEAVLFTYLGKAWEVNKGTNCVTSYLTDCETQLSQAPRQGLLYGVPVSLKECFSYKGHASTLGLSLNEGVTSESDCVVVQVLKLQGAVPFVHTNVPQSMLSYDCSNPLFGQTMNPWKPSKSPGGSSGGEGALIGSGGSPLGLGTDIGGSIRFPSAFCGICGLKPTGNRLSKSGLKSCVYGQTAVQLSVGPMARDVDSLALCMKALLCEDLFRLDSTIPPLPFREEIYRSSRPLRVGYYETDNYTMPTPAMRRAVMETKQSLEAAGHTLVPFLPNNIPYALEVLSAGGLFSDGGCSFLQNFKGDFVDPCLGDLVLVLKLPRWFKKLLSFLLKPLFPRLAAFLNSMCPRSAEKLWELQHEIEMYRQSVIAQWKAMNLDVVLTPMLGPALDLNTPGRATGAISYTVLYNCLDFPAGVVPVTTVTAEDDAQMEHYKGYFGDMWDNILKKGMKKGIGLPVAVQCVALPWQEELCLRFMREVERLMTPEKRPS

[3] = biological target: T3, FAAH (Rattus norvegicus, UniProt P97612); test: competitive ABPP, rat brain membrane proteome; assay type: biochemical
T3 sequence (P97612 1-579): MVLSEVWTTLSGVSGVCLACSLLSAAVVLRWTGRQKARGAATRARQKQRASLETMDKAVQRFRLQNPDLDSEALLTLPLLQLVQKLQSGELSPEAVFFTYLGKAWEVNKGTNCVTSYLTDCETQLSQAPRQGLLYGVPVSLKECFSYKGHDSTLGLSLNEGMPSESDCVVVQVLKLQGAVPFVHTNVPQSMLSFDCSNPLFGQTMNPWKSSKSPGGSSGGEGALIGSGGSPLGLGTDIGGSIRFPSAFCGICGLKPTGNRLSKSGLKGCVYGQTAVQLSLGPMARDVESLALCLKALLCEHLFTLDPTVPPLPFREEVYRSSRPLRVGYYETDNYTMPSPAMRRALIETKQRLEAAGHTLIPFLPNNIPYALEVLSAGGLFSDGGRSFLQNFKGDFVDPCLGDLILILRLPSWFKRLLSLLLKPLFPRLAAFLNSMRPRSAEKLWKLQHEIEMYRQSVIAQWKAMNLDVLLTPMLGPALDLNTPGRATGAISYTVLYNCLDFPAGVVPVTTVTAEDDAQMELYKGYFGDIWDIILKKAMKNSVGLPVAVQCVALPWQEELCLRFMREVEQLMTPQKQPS
How it was run: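 Rat brain proteome pre-treated with test compound, then labelled with the serine hydrolase-directed fluorophosphonate-rhodamine (FP-Rh) activity-based probe. Proteins separated by SDS-PAGE and detected by in-gel fluorescence scanning. Inhibition scored as loss of FP-Rh labelling of the FAAH band. IC50 calculated from the gel-based ABPP data.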

SMILES: O=C(OC(C(F)(F)F)C(F)(F)F)N1CCC(C(O)(c2ccc3c(c2)OCO3)c2ccc3c(c2)OCO3)CC1 [KML29]
- selectivity for rat MAGL relative to rat ABHD6 ([1]; rat brain homogenates, competitive ABPP): > 20 fold
- inhibitor concentrations with selective inhibition of MAGL ([1]; rat brain serine hydrolase activities, full ABPP gel): ≤ 1 µM
- IC50 ([1]; read-out: IC50 (95% CI), rat MAGL, competitive ABPP, rat brain membrane proteome): 43 nM
- brain FAAH inhibition, chronic dosing ([2]; 40 mg kg^−1 p.o., six days): selectively inhibited MAGL without any effect on FAAH
- selectivity over brain FAAH ([2]; all doses tested 1–40 mg kg^−1 p.o., 4 h): complete selectivity over FAAH
- selectivity for MAGL over FAAH during time course ([2]; single oral dose 20 mg kg^−1, 24 h time course): complete selectivity for MAGL over FAAH
- FAAH inhibition / cross-reactivity (gel-based ABPP) ([3]; rat brain proteome): no detectable cross-reactivity; also recorded: No inhibition of FAAH was detected
- IC50 ([3]; read-out: IC50 (95% CI), rat FAAH, competitive ABPP, rat brain membrane proteome): > 50 µM
